Assay results as given in ChEMBL document CHEMBL1268835, “Property based optimization of δ-lactam HDAC inhibitors for metabolic stability” (Bioorg Med Chem Lett, 2010).

Legend:
[1] = Metabolic stability of the compound in ICR mouse liver microsome assessed as compound remaining at 1 uM; format: ADME; conditions: liver microsomes, read-out: Stability
Procedure, shortened: (§1)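 Test compounds were incubated at 37 °C with ICR mouse liver microsomes, with NADPH, without NADPH, and in buffer alone. Read-out is % parent remaining. The screen used 1 mg protein/ml for 30 min. A separate run used female ICR microsomes at 0.5 mg protein/mL for 60 min with 1 µM compound.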

[2] = Metabolic stability of the compound in ICR mouse liver microsome assessed as compound remaining at 1 uM in presence of NADPH; format: ADME; conditions: liver microsomes, read-out: Stability; procedure, shortened: as §1
[3] = Metabolic stability of the compound in ICR mouse liver microsome assessed as compound remaining at 1 uM in presence of buffer; format: ADME; conditions: liver microsomes, read-out: Stability; procedure, shortened: as §1
PC-3 = test: Growth inhibition of human PC3 cells; format: functional, cell-based
MDA-MB-231 = test: Growth inhibition of human MDA-MB-231 cells; format: functional, cell-based
ACHN = test: Growth inhibition of human ACHN cells; format: functional
NUGC-3 = test: Growth inhibition of human NUGC3 cells; format: functional
HCT-15 = test: Growth inhibition of human HCT15 cells; format: functional
NCI-H23 = test: Growth inhibition of human NCI-H23 cells; format: functional
[4] = Apparent permeability across human Caco-2 cells; format: ADME, cell-based
[5] = Half life in BALB/c mouse at 20 mg/kg, po; format: ADME, organism-based; parameters: dose 20 mg/kg, route oral; conditions: in vivo
Procedure, shortened: (§2)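 Balb/c mice were dosed intravenously or orally. Parameters come from noncompartmental analysis of mean plasma concentration–time profiles from three animals. Intravenous AUC was taken from 0 to infinity and oral AUC from 0 to 5 h. Oral bioavailability (F) is expressed as %.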

[6] = Oral bioavailability in BALB/c mouse at 20 mg/kg; format: ADME, organism-based; conditions: in vivo; procedure, shortened: as §2
[7] = AUC (0 to 5 hrs) in BALB/c mouse at 20 mg/kg, po; format: ADME, organism-based; parameters: dose 20 mg/kg, route oral; conditions: plasma; procedure, shortened: as §2
[8] = Tmax in BALB/c mouse at 20 mg/kg, po; format: ADME, organism-based; parameters: dose 20 mg/kg, route oral; conditions: in vivo; procedure, shortened: as §2
[9] = Cmax in BALB/c mouse at 20 mg/kg, po; format: ADME, organism-based; parameters: dose 20 mg/kg, route oral; conditions: in vivo; procedure, shortened: as §2
[10] = Clearance in BALB/c mouse at 5 mg/kg, iv; format: ADME, organism-based; parameters: dose 5 mg/kg, route intravenous; conditions: in vivo; procedure, shortened: as §2
[11] = Half life in BALB/c mouse at 5 mg/kg, iv; format: ADME, organism-based; parameters: dose 5 mg/kg, route intravenous; conditions: in vivo; procedure, shortened: as §2
[12] = AUC (0 to infinity) in BALB/c mouse at 5 mg/kg, iv; format: ADME, organism-based; parameters: time infinity, dose 5 mg/kg, route intravenous; conditions: plasma; procedure, shortened: as §2
[13] = (§3) Volume of distribution at steady state in BALB/c mouse at 5 mg/kg, iv; format: ADME, organism-based; parameters: dose 5 mg/kg, route intravenous; conditions: BALB/c, in vivo, read-out: Vdss; procedure, shortened: as §2
Mus musculus [14] = test: as §3; format: ADME, organism-based; parameters: dose 5 mg/kg, route intravenous; conditions: in vivo; procedure, shortened: as §2
Mus musculus [15] = test: Clearance in BALB/c mouse at 10 mg/kg, iv; conditions: in vivo
Mus musculus [16] = test: Half life in BALB/c mouse at 10 mg/kg, iv; conditions: in vivo

Compound | remaining at 1 µM [1] [%] | remaining at 1 µM [2] [%] | GI50 (PC-3) [µM] | GI50 (MDA-MB-231) [µM] | GI50 (ACHN) [µM] | GI50 (NUGC-3) [µM] | GI50 (HCT-15) [µM] | GI50 (NCI-H23) [µM] | also measured
CC(C)(C)c1ccc(CCCN2CCC=C(CCC(=O)NO)C2=O)cc1 | 8 | 3.3 | 1.13 | > 10 | 1.72 | 2.81 | 1.66 | 2 | remaining at 1 µM [3]: 103%
O=C(CCC1=CCCN(CCc2ccccc2Cl)C1=O)NO | – | – | 7.25 | 3.91 | 8.71 | 5.93 | 4.21 | 6.5 | –
Cc1cccc(CCN2CCC=C(CCC(=O)NO)C2=O)c1 | – | – | > 10 | 4.04 | – | – | 4.41 | – | –
CC(C)(C)c1ccc(CCN2CCC=C(CCC(=O)NO)C2=O)cc1 | – | – | 0.5 | 1.13 | 2.27 | 1.1 | 0.52 | 0.99 | –
O=C(CCC1=CCCN(CCc2cccc(Br)c2)C1=O)NO | – | – | 0.81 | 0.87 | 0.3 | 0.82 | 1.25 | 1.83 | –
O=C(CCC1=CCCN(CCc2ccc(Br)cc2)C1=O)NO | 56.6 | 29.6 | 3.41 | 1.87 | – | – | 0.87 | – | remaining at 1 µM [3]: 104%
O=C(CCC1=CCCN(CCc2ccc(C(F)(F)F)cc2)C1=O)NO | – | – | 4.82 | 1.81 | – | – | 1.7 | – | –
O=C(CCC1=CCCN(CCCc2ccc3ccccc3c2Br)C1=O)NO | – | – | 0.3 | 0.56 | 0.46 | 0.79 | 0.53 | 0.49 | –
CNC(=C[N+](=O)[O-])NCCSCc1ccc(CN(C)C)o1 [RANITIDINE] | – | – | – | – | – | – | – | – | Papp [4]: 1.5 ×10⁻⁶ cm/s
O=C(CCC1=CCCN(CCCCc2ccccc2)C1=O)NO | 8.5 | 8.7 | 3.25 | 2.03 | 1.89 | 3.19 | 5.4 | 5.99 | half-life [5]: 9 min; bioavailability [6]: 1%; AUC(0-t) at 4 h [7]: 64.4 ng·h/mL; Tmax [8]: 15 min; Cmax [9]: 197 ng/mL; clearance [10]: 49.8 mL/min/kg; half-life [11]: 77.4 min; AUC(0-inf) [12]: 1670 ng·h/mL; Papp [4]: 23.9 ×10⁻⁶ cm/s; remaining at 1 µM [3]: 97.3%; Vd [13]: 0.27 L/kg
CN(C)CCCN1c2ccccc2Sc2ccc(Cl)cc21 [CHLORPROMAZINE] | 86.8 | 1.2 | – | – | – | – | – | – | –
O=C(CCC1=CCCN(CCc2ccc(Cl)cc2)C1=O)NO | – | – | 1.51 | 0.92 | 1.28 | 1.06 | 1.66 | 2.12 | –
Cc1ccc(CCCCN2CCC=C(CCC(=O)NO)C2=O)cc1 | 5.7 | 4 | 2.53 | 3.05 | 2.49 | 2.13 | 2.94 | 2.79 | remaining at 1 µM [3]: 99.3%
N#Cc1ccc(CN2CCC=C(CCC(=O)NO)C2=O)cc1 | – | – | > 10 | 8.17 | – | – | > 10 | – | –
O=C(CCC1=CCCN(CCCCc2ccc(Br)cc2)C1=O)NO | – | – | 4.81 | 3.54 | 2.39 | 2.01 | 3.19 | 2.73 | –
O=C(CCC1=CCCN(Cc2cccc(Cl)c2)C1=O)NO | 40.3 | 31.3 | 4.65 | 3.58 | 4.48 | 3.92 | 6.22 | 2.96 | remaining at 1 µM [3]: 103%
O=C(CCC1=CCCN(CCc2cccc(C(F)(F)F)c2)C1=O)NO | – | – | 2.47 | 1.9 | 2.64 | 1.7 | 2.35 | 3.97 | –
O=C(CCC1=CCCN(CCc2ccccc2F)C1=O)NO | 52.7 | 45.3 | 7.07 | 3.02 | 4.47 | 3.78 | 3.6 | 6.09 | remaining at 1 µM [3]: 104%
CC(C)(C)c1ccc(CN2CCC=C(CCC(=O)NO)C2=O)cc1 | – | – | 5.19 | 2.84 | 3 | – | 2.94 | – | –
O=C1CC2(CCCC2)CC(=O)N1CCCCN1CCN(c2ncccn2)CC1 [BUSPIRONE] | 96.6 | 0.3 | – | – | – | – | – | – | remaining at 1 µM [3]: 106%
O=C(CCC1=CCCN(CCCCc2ccc(Cl)cc2)C1=O)NO | – | – | 4.15 | 2.56 | 2.46 | 1.79 | 3.3 | 2.88 | –
COc1cccc(CCN2CCC=C(CCC(=O)NO)C2=O)c1 | – | – | 4.84 | 3.03 | 7.6 | 4.26 | 3.96 | 7.06 | –
O=C(CCC1=CCCN(CCc2ccc3ccccc3c2)C1=O)NO | – | – | 0.39 | 0.27 | 0.38 | 0.36 | 0.31 | 0.43 | –
Cc1ccc(CCN2CCC=C(CCC(=O)NO)C2=O)cc1 | – | – | 6.34 | 2.84 | 4.55 | 3.57 | 4 | 5.56 | –
O=C(CCC1=CCCN(CCc2ccc([N+](=O)[O-])cc2)C1=O)NO | – | – | > 10 | > 10 | > 10 | > 10 | > 10 | > 10 | –
COCCc1ccc(OCC(O)CNC(C)C)cc1 (stereo unspecified) [METOPROLOL] | – | – | – | – | – | – | – | – | Papp [4]: 29.6 ×10⁻⁶ cm/s
O=C(CCC1=CCCN(CCCCc2ccc(F)cc2)C1=O)NO | – | – | > 10 | > 10 | 9.53 | 9.02 | > 10 | > 10 | –
N#Cc1cccc(CN2CCC=C(CCC(=O)NO)C2=O)c1 | – | – | 8.48 | 4.18 | – | – | > 10 | – | –
O=C(CCC1=CCCN(Cc2ccc(Br)cc2F)C1=O)NO | 55 | 31.7 | 5.81 | 3.12 | – | – | 5.37 | – | bioavailability [6]: 14.1%; AUC(0-t) at 4 h [7]: 732 ng·h/mL; Tmax [8]: 15 min; Cmax [9]: 1390 ng/mL; AUC(0-inf) [12]: 2590 ng·h/mL; remaining at 1 µM [3]: 102%; Vdss (Mus musculus [14]): 0.8 L/kg; CL (Mus musculus [15]): 65 mL/min/kg; t1/2 (Mus musculus [16]): 372 min
